Reference: ChEMBL document CHEMBL1126255, “Excitatory amino acid receptor ligands. Synthesis and biological activity of 3-isoxazolol amino acids structurally related to homoibotenic acid” (J Med Chem, 1992)

Key:
[1] = target: T1, Glutamate receptor ionotropic, AMPA (Rattus norvegicus, UniProt P19490+P19491+P19492+P19493); experiment: Concentration required for 50% inhibition of [3H]AMPA binding to AMPA receptor in rat cortical slice preparation
[2] = target: Glutamate receptor ionotropic, kainate; experiment: Concentration required for 50% inhibition of [3H]-kainic acid binding to ionotropic glutamate receptor ionotropic kainate in rat cortical slice preparation
[3] = target: T1, Glutamate receptor ionotropic, AMPA; experiment: Concentration required for 50% inhibition of [3H]Glu binding to AMPA receptor in rat cortical slice preparation in the presence of 2.5 mM CaCl2
Glutamate NMDA receptor [4] = experiment: Concentration required for 50% inhibition of [3H]-CPP binding to N-methyl-D-aspartate glutamate receptor in rat cortical slice preparation
In short: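 Rat brain membranes prepared by the Ransom and Stec method. [3H]CPP binding run per an earlier protocol, but ended by filtration through GF/B filters presoaked in 0.1% polyethyleneimine instead of centrifugation. At least three independent experiments per value.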

Glutamate NMDA receptor [5] = experiment: Concentration required for 50% inhibition of [3H]-MK-801 binding to N-methyl-D-aspartate glutamate receptor in rat cortical slice preparation
In short: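 Fully stimulated rat brain membranes prepared by the Ransom and Stec method. Otherwise per an earlier protocol. At least three independent experiments per value.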

| SMILES | IC50 [1] [µM] | IC50 [2] [µM] | IC50 [3] [µM] | IC50 (Glutamate NMDA receptor [4]) [µM] | IC50 (Glutamate NMDA receptor [5]) [µM] |
| --- | --- | --- | --- | --- | --- |
| CC(C)(C)c1onc(O)c1CC(N)C(=O)O (configuration not stated) |  |  |  | > 100 | > 100 |
| Cc1c(O)noc1CC(N)C(=O)O (configuration not stated) | 0.6 | > 100 | 0.18 | > 100 | > 100 |

Further lines, results first:

| IC50 [1] [µM] | IC50 [2] [µM] | IC50 [3] [µM] | IC50 (Glutamate NMDA receptor [4]) [µM] | IC50 (Glutamate NMDA receptor [5]) [µM] | SMILES |
| --- | --- | --- | --- | --- | --- |
| 2 | > 100 | 0.18 | > 100 | > 100 | CCCCc1c(O)noc1CC(N)C(=O)O (configuration not stated) |
| 2 | > 100 | 0.14 | > 100 | > 100 | NC(Cc1onc(O)c1CCO)C(=O)O (configuration not stated) |
| > 100 | > 100 | 0.02 | > 100 | > 100 | CCCCCCCCc1c(O)noc1CC(N)C(=O)O (configuration not stated) |
